Laboratory results published in ChEMBL document CHEMBL1155730, “Taxane diterpenoids from the stem bark of Taxus mairei” (J Nat Prod, 2001).
≈ marks a conversion by molar mass, not a printed value. Starred links: 1 amine or outer side, 2 acyl side, 3 side chain; linkers in the order of their positions; H or OH if unused. Positions of bridges follow the written chain, without caps; N, C: chain ends. Non-standard residues stand in square brackets, D forms with d. Residues, ends and D or L forms follow the SMILES beside them. Chains are numbered I, II in the order given. Actinocin(1to9) = Cc1c2oc3c(C)ccc(C(=O)[*:2])c3nc-2c(C(=O)[*:1])c(N)c1=O; NMeV = CN[C@H](C(=O)O)C(C)C; Sar = CNCC(=O)O

Columns and labels:
[1] = Cytotoxicity against human HepA cells after 72 hrs by methylene blue assay; assay type: functional, cell-based
Summary of the method: (§1)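 Cells grown in RPMI-1640 at 37 °C under 5% CO2, seeded at 2880 cells/well and left 3 h before adding samples. Samples prepared at 1, 10, 40 and 100 μg/mL, then 3 days at 37 °C. Cells fixed in 10% formal saline, stained with 1% methylene blue in 0.01 M borate buffer, washed, and dye eluted with ethanol/0.1 M HCl (1:1). A650 read. IC50 is 50% absorbance reduction vs untreated cells.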

KB = experiment: Cytotoxicity against human KB cells after 72 hrs by methylene blue assay; assay type: functional, cell-based; summary of the method: as §1

SMILES	IC50 [1]	IC50 (KB)
CO[C@@]12[C@H](COC(N)=O)C3=C(C(=O)C(C)=C(N)C3=O)N1C[C@@H]1N[C@@H]12 [MITOMYCIN]	0.01 µg/mL (≈ 0.0299 µM)	–
CC(=O)O[C@@H]1C2=C(C)[C@@H](OC(=O)c3ccccc3)C[C@@]2(C(C)(C)O)[C@@H](O)[C@@H]2[C@]3(OC(C)=O)CO[C@@H]3C[C@H](OC(C)=O)[C@@]2(C)[C@H]1OC(=O)c1ccccc1	> 20 µg/mL	> 20 µg/mL
CC(=O)OC[C@H]1[C@H]2[C@H](O)[C@]3(C(C)(C)O)C[C@H](OC(C)=O)C(C)=C3[C@@H](O)[C@H](OC(C)=O)[C@]2(C)[C@@H](OC(C)=O)C[C@@H]1OC(C)=O [TAXUMAIRO U]	0.3 µg/mL (≈ 0.49 µM)	10.3 µg/mL (≈ 16.8 µM)
CC(=O)OC[C@H]1[C@H]2[C@H](O)[C@]3(C(C)(C)O)C[C@H](OC(C)=O)C(C)=C3[C@@H](OC(C)=O)[C@H](OC(C)=O)[C@]2(C)[C@@H](OC(C)=O)C[C@@H]1OC(C)=O	2.7 µg/mL (≈ 4.12 µM)	> 20 µg/mL
CC(=O)OC[C@H]1[C@H]2[C@H](O)[C@]3(C(C)(C)O)C[C@H](O)C(C)=C3[C@@H](O)[C@H](OC(C)=O)[C@]2(C)[C@@H](OC(C)=O)C[C@@H]1OC(C)=O [TAXUMAIROL V]	1.6 µg/mL (≈ 2.8 µM)	3.9 µg/mL (≈ 6.83 µM)
CC(=O)O[C@H]1C(=O)[C@@]2(C)[C@H]([C@H](OC(=O)c3ccccc3)[C@]3(O)C[C@H](OC(=O)[C@H](O)[C@@H](NC(=O)c4ccccc4)c4ccccc4)C(C)=C1C3(C)C)[C@]1(OC(C)=O)CO[C@@H]1C[C@@H]2O [PACLITAXEL]	< 0.1 µg/mL	< 0.1 µg/mL
Cc1c2oc3c(C)ccc(C(=O)N[C@@H]4C(=O)N[C@H](C(C)C)C(=O)N5CCC[C@H]5C(=O)N(C)CC(=O)N(C)[C@@H](C(C)C)C(=O)O[C@@H]4C)c3nc-2c(C(=O)N[C@@H]2C(=O)N[C@H](C(C)C)C(=O)N3CCC[C@H]3C(=O)N(C)CC(=O)N(C)[C@@H](C(C)C)C(=O)O[C@@H]2C)c(N)c1=O [DACTINOMYCIN] (I: T[dV]P[Sar][NMeV] / II: T[dV]P[Sar][NMeV]; ester I:1-I:C, II:1-II:C; linker I:N-II:N via Actinocin(1to9))	0.01 µg/mL (≈ 0.00797 µM)	–
CC(=O)O[C@@H]1C2=C(C)[C@@H](O)C[C@@]2(C(C)(C)O)[C@@H](OC(C)=O)[C@@H]2[C@]3(OC(C)=O)CO[C@@H]3C[C@H](OC(C)=O)[C@@]2(C)[C@H]1O [TAXUMAIROL W]	7 µg/mL (≈ 12.3 µM)	> 20 µg/mL
